Measurements as given in ChEMBL document CHEMBL1671787, “2-Aminothiazoles as therapeutic leads for prion diseases” (J Med Chem, 2011).

Columns and labels:
Liver microsomes = experiment: Metabolic stability in rat liver microsomes assessed as half life by LC-MS/MS analysis; assay type: ADME, Microsome
In short: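 Compound at 1 µM final (0.6% acetonitrile, 0.01% DMSO) in PBS pH 7.4. Incubated with rat hepatic microsomes (~0.3 mg/mL), 1 mM NADPH and 4 mM UDPGA or PBS at 37 °C. Samples taken at 0, 1, 10, 30 and 60 min and quenched in acetonitrile with carbamazepine internal standard. Remaining parent measured by LCMS; duplicate incubations. Midazolam and 4-nitrophenol served as controls.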

[1] = Antiprion activity against PrPsc infected in dividing mouse ScN2a-cl3 cells assessed as reduction in prion load after 5 days by ELISA; assay type: cell-based; details: N2a-cl3, 120 h
In short: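 ScN2a (RML-infected N2a) cells seeded at 40,000 cells/well in MEM with 10% FBS, GlutaMax, 500 µg/mL geneticin. Compounds added 4 h after seeding, 0.5% final DMSO. Incubated 5 days at 37 °C, 5% CO2. Lysates captured on D18-coated ELISA plates overnight at 4 °C, then HRP-D13 antibody 1 h. EC50 is the mean of three determinations.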

MDCK [2] = experiment: Permeability across basolateral to apical side MDR1-expressing MDCK cells; assay type: ADME, cell-based, Canis lupus familiaris; details: dog
In short: (§1)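 MDR1-MDCK monolayers grown 5–10 days on 1 µm filters. Compound at 10 µM in HBSS pH 7.4 with 25 mM HEPES and 0.05% PS80, added to the apical or basolateral donor chamber. Receiver samples taken every 20 min and quantified by HPLC/UV/MS. Permeability coefficients calculated per interval and averaged; run in duplicate.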

MDCK [3] = experiment: Permeability across apical to basolateral side MDR1-expressing MDCK cells; assay type: ADME, cell-based, Canis lupus familiaris; details: dog; in short: as §1
Nucleic Acid = experiment: Ratio of drug level in FVB mouse to EC50 for PrPsc
In short: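 Brain (and plasma) levels in wild-type FVB mice given 0, 40, 80, 130 or 210 mg/kg/day for 3 days in liquid rodent diet (PEG400 stock diluted with feed, cocoa, water), 3 mice per dose. At an arbitrary point after feeding (pseudo steady-state), brain homogenised and assayed by LC-MS. Levels set against the mean EC50 from 3 determinations in ScN2a-cl3 cells (5-day PrPSc ELISA).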

Brain [4] = experiment: Drug uptake in FVB mouse brain at 40 to 210 mg/kg/day, po administered as part of liquid diet for 3 days; assay type: ADME, organism-based; set-up: route oral; details: in vivo, 72 h
In short: (§2)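 Wild-type FVB mice (~25 g), three per dose group sharing a cage. Compound was dissolved in PEG400 and diluted into a liquid diet of homogenized rodent feed, cocoa and water. Diet given ad libitum for 3 days; daily dose estimated from ~20 mL/day intake. Doses were 0, 40, 80, 130 or 210 mg/kg/day. After CO2 euthanasia, brain was homogenized with four-fold water and measured by LC-MS.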

Brain [5] = experiment: Drug uptake in FVB mouse brain at 130 mg/kg/day, po administered as part of liquid diet for 3 days; assay type: ADME, organism-based; set-up: route oral; details: in vivo, 72 h; in short: as §2

Work on `COc1ccc(Nc2nc(-c3ccc(OC)c(OC)c3)cs2)nc1` yielded a t1/2 (Liver microsomes) of 45 min.

Work on `COc1ccc(-c2csc(Nc3cnccn3)n2)cc1OC` yielded an EC50 [1] of 15600 nM.

In the case of `c1ccc(-c2csc(Nc3cc4ccccc4cn3)n2)cc1`, the EC50 [1] is reported as 3080 nM.

Work on `COc1ccc(-c2csc(Nc3ccc(C)cn3)n2)cc1OC` yielded an EC50 [1] of 790 nM.

Work on `c1ccc(-c2cc(-c3csc(Nc4ccncc4)n3)on2)cc1` yielded an EC50 [1] of 4420 nM.

Compound `c1ccc(-c2ccc(-c3csc(Nc4cc5ccccc5cn4)n3)s2)nc1` has an EC50 [1] of 2010 nM.

In the case of `COc1ccccc1-c1csc(Nc2ccc(C)cn2)n1`, the EC50 [1] is reported as > 29000 nM.

With `FC(F)(F)Oc1ccc(-c2csc(Nc3cc4ccccc4cn3)n2)cc1` the EC50 [1] was > 32000 nM.

`COc1ccc(-c2csc(Nc3ccc4ccccc4n3)n2)cc1OC` showed a permeability (MDCK [2]) of 8.9 ×10⁻⁶ cm/s, an EC50 [1] of 430 nM and a permeability (MDCK [3]) of 9.2 ×10⁻⁶ cm/s. For the same compound, the t1/2 (Liver microsomes) was 69 min.

In the case of `COc1ccc(-c2csc(N(C(C)=O)c3cc4ccccc4cn3)n2)cc1OC`, the EC50 [1] is reported as 81 nM.

Compound `c1ccc2cc(Nc3nc(-c4ccncc4)cs3)ncc2c1` has an EC50 [1] of 310 nM.

Compound `COc1ccc(-c2csc(Nc3ncccc3C)n2)cc1OC` has an EC50 [1] of 7290 nM.

With `COc1ccc(-c2csc(N(C)c3cc4ccccc4cn3)n2)cc1OC` the EC50 [1] was 140 nM.

Work on `COc1ccc(-c2csc(NC(=O)c3cc4ccccc4cn3)n2)cc1OC` yielded an EC50 [1] of 8180 nM.

For `COc1ccc(-c2csc(Nc3cc(C)ccn3)n2)cc1OC`, the EC50 [1] was 1000 nM.

Compound `Cc1ccc(Nc2nc3c(s2)Cc2ccccc2-3)nc1` has an EC50 [1] of 2440 nM.

With `COc1ccc(-c2csc(Nc3cccc4ccccc34)n2)cc1OC` the EC50 [1] was > 32000 nM.

For `Cc1csc(Nc2cc3ccccc3cn2)n1`, the EC50 [1] was > 32000 nM.

`COc1ccc(-c2csc(Nc3ccc(C(F)(F)F)cn3)n2)cc1OC` showed a permeability (MDCK [2]) of 8.7 ×10⁻⁶ cm/s, an EC50 [1] of 2530 nM and a permeability (MDCK [3]) of 9.4 ×10⁻⁶ cm/s. It also gave a t1/2 (Liver microsomes) of 150 min.

`Cc1ccc(Nc2nc(-c3ccc(-c4ccccn4)s3)cs2)nc1` showed an EC50 [1] of 1230 nM.

`COc1ccc(-c2csc(Nc3ccc(C)cn3)n2)cc1` showed an EC50 [1] of 3030 nM.

With `COc1ccc(-c2csc(Nc3ccc4ccccc4c3)n2)cc1OC` the EC50 [1] was 390 nM.

`Cc1ccc(Nc2nc(-c3cc(-c4ccccc4)no3)cs2)nc1` showed a permeability (MDCK [2]) of 8.3 ×10⁻⁶ cm/s, a Ratio (Nucleic Acid) of 25 and an EC50 [1] of 940 nM. The Drug uptake (Brain [4]) was “Active”, the permeability (MDCK [3]) was 6.8 ×10⁻⁶ cm/s and the Drug uptake (Brain [5]) was “Active”. The t1/2 (Liver microsomes) was 151 min.

For `Cc1ccc(Nc2nc(C)cs2)nc1`, the EC50 [1] was > 32000 nM.

For `c1ccc(-c2cc(-c3csc(Nc4ccccn4)n3)on2)cc1`, the EC50 [1] was 600 nM.

`COc1ccc(-c2csc(Nc3ncccn3)n2)cc1OC` showed an EC50 [1] of 3930 nM.

Compound `COc1ccnc(Nc2nc(-c3cc(-c4ccccc4)no3)cs2)c1` has an EC50 [1] of 250 nM.

In the case of `FC(F)(F)c1csc(Nc2cc3ccccc3cn2)n1`, the EC50 [1] is reported as 8660 nM.

With `Cc1ccc(Nc2nc(-c3ccncc3)cs2)nc1` the permeability (MDCK [2]) was 42.3 ×10⁻⁶ cm/s, the EC50 [1] was 1570 nM and the permeability (MDCK [3]) was 32.6 ×10⁻⁶ cm/s. For the same compound, the t1/2 (Liver microsomes) was 20 min.

For `CNc1nc(-c2ccc(OC)c(OC)c2)cs1`, the EC50 [1] was > 32000 nM.

Compound `Cc1cccc(Nc2nc(-c3cc(-c4ccccc4)no3)cs2)n1` has an EC50 [1] of 820 nM.

For `COc1ccc(-c2csc(C(=O)Nc3cc4ccccc4cn3)n2)cc1OC`, the EC50 [1] was > 10000 nM.

In the case of `COc1ccc(Nc2nc(-c3cc(-c4ccccc4)no3)cs2)nc1`, the EC50 [1] is reported as 230 nM.

For `COc1ccc(-c2csc(Nc3cccc(C)n3)n2)cc1OC`, the EC50 [1] was 3010 nM.

In the case of `COc1cc2c(cc1OC)-c1nc(Nc3ccc(C)cn3)sc1C2`, the EC50 [1] is reported as 5590 nM.

Compound `COc1ccc(-c2csc(Nc3cc4ccccc4cn3)n2)cc1` has an EC50 [1] of 340 nM.

Compound `Cc1ccc(Nc2nc(-c3ccccc3)cs2)nc1` has an EC50 [1] of 7880 nM and a t1/2 (Liver microsomes) of 10 min.

Work on `Cc1ccc(Nc2nc(-c3ccccn3)cs2)nc1` yielded an EC50 [1] of 860 nM.

With `Cc1ccc(Nc2nc(-c3c(-c4ccccc4)noc3C)cs2)nc1` the permeability (MDCK [2]) was 8.6 ×10⁻⁶ cm/s, the EC50 [1] was > 26000 nM and the permeability (MDCK [3]) was 11.2 ×10⁻⁶ cm/s. The t1/2 (Liver microsomes) was 19 min.

`Cc1ccnc(Nc2nc(-c3cc(-c4ccccc4)no3)cs2)c1` gave an EC50 [1] of 1270 nM.

`COc1ccc(NC(=O)c2csc(Nc3ccc(C)cn3)n2)cc1OC` showed an EC50 [1] of 2440 nM.

With `c1ccc(-c2cc(-c3csc(Nc4cc5ccccc5cn4)n3)on2)cc1` the EC50 [1] was 800 nM.

With `COc1ccc(-c2csc(Nc3cc4ccccc4cn3)n2)cc1OC` the t1/2 (Liver microsomes) was 83 min.
